Test results reported in article PMC6175367 (Journal of Clinical Pharmacology, 2018).
Structures can show the parent of a compound that is named as a salt.

Experiments:
[1] = Plasma pharmacokinetics after multiple oral administrations of imarikiren; assay type: in vivo, human
Summary of the method: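 Healthy males (nonelderly 20–45 y, elderly 65–85 y) took test compound or placebo tablets orally once daily for 7 days (80 or 160 mg). Fluids were withheld from 2 h pre-dose to 4 h post-dose. Plasma parent and metabolite were measured by HPLC‑MS/MS, with noncompartmental analysis on actual sampling times. Accumulation = 100 × AUC0‑tau day 7/day 1. Age effect: elderly−nonelderly difference in ln AUC0‑tau and Cmax, day 7, with 90%/95% CI.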

[2] = target: T1, plasma renin activity (PRA) (Homo sapiens, UniProt P00797); assay type: in vivo
T1 sequence (P00797 67-406): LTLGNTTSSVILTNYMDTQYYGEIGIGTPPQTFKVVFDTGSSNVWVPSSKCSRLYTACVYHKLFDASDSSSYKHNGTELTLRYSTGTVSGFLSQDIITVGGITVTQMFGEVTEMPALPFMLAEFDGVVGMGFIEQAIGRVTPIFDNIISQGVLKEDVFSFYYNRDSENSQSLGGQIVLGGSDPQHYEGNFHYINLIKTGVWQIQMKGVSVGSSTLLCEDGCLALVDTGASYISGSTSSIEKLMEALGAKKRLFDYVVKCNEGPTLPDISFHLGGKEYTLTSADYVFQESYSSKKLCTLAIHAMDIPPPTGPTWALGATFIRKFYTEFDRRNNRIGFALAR

[3] = test system: plasma active renin concentration (PRC); assay: Plasma active renin concentration; assay type: in vivo, human
Summary of the method: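 Healthy Japanese male volunteers (nonelderly 20‑45 y, elderly 65‑85 y) took test compound or placebo tablets orally once daily for 7 days, 30 min after starting breakfast with 200 mL water. Sodium-matched meals were given. Plasma active renin was measured by immunoradiometric assay at 1 h predose and 1, 2, 4, 6, 12 h postdose on days 1 and 7, 1 h predose on days 2‑6, and 23, 47, 71 h after the last dose.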

[4] = test system: plasma angiotensin II concentration (AII); assay: Plasma angiotensin II concentration; assay type: in vivo, human
Summary of the method: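 Double-blind, placebo-controlled once-daily oral tablet dosing for 7 days in healthy Japanese men (nonelderly 20‑45 y, elderly 65‑85 y), given 30 min after starting breakfast with 200 mL water, with uniform meals. Plasma angiotensin II was measured by radioimmunoassay at 1 h predose and 1‑12 h postdose on days 1 and 7, predose on days 2‑6, and up to 71 h after the last dose.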

[5] = Safety evaluation: adverse events, vital signs, weight, ECG, laboratory tests; assay type: in vivo, human
PRA [6] = details: ≥5 mg dose, CPH‐001 study; cited from earlier work
[7] = dose of up to 200 mg, healthy nonelderly adult male subjects, CPH‐001; cited from earlier work
[8] = single‐dose administration; cited from earlier work
PRA [9] = details: aliskiren 300 mg on day 1 and days 4‐10, Japanese and white subjects; cited from earlier work
[10] = imarikiren 80 mg, day 7, Cohort 3 vs Cohort 1
[11] = imarikiren 80 mg, nonelderly, listed as imarikiren
[12] = imarikiren 160 mg, nonelderly, listed as imarikiren
[13] = imarikiren 80 mg once daily 7 days, elderly (n = 9)
[14] = imarikiren 80 mg once daily 7 days, nonelderly (n = 9)
[15] = imarikiren 80 mg, nonelderly (2 of 9 subjects)
[16] = imarikiren 160 mg once daily 7 days, nonelderly (n = 9)

Compound: COCCCCn1c(C(=O)N(CC(C)C)[C@@H]2CNC[C@H](C(=O)N3CCOCC3)C2)nc2ccccc21 [Imarikiren, Imarikiren hydrochloride]
- Tmax ([1]; human, plasma, oral, 160 mg, median time to reach the maximum observed plasma concentration (Tmax), nonelderly subjects, all groups (80 and 160 mg), days 1 and 7): 1 to 2 h
- CL/F, mean (SD) ([1]; imarikiren 80 mg oral once daily, elderly, Day 1): 15.2 (4.6) L/hr
- CL/F, mean (SD) ([1]; imarikiren 80 mg oral once daily, elderly, Day 7): 14.1 (3.4) L/hr
- CL/F, mean (SD) ([1]; imarikiren 80 mg oral once daily, nonelderly, Day 1): 19.6 (3.6) L/hr
- CL/F, mean (SD) ([1]; imarikiren 80 mg oral once daily, nonelderly, Day 7): 21.5 (5.6) L/hr
- AUC0‐tau higher in elderly than in nonelderly subjects [1, 10]: 52%
- Cmax higher in elderly than in nonelderly subjects [1, 10]: 39%
- Accumulation index (AUC) percentage (100 × AUC0‐tau day 7/AUC0‐inf day 1), mean (SD) ([1]; imarikiren 80 mg, nonelderly): 94.4 (21.8) %
- Accumulation index (t1/2) percentage, mean (SD) ([1]; imarikiren 80 mg, nonelderly): 116.4 (39.1) %
- R(AUC), AUC accumulation factor percentage (100 × AUC0‐tau day 7/AUC0‐tau day 1), mean (SD) ([1]; imarikiren 80 mg, nonelderly): 106.4 (22.4) %
- Accumulation index (AUC) percentage (100 × AUC0‐tau day 7/AUC0‐inf day 1), mean (SD) [1, 11]: 94.4%
- R(AUC), AUC accumulation factor percentage (100 × AUC0‐tau day 7/AUC0‐tau day 1), mean (SD) [1, 11]: 106.4%
- CL/F, mean (SD) ([1]; imarikiren 160 mg oral once daily, nonelderly, Day 1): 19.7 (5.1) L/hr
- CL/F, mean (SD) ([1]; imarikiren 160 mg oral once daily, nonelderly, Day 7): 17.6 (3.3) L/hr
- Accumulation index (AUC) percentage (100 × AUC0‐tau day 7/AUC0‐inf day 1), mean (SD) ([1]; imarikiren 160 mg, nonelderly): 114.2 (30.0) %
- Accumulation index (t1/2) percentage, mean (SD) ([1]; imarikiren 160 mg, nonelderly): 119.7 (34.3) %
- R(AUC), AUC accumulation factor percentage (100 × AUC0‐tau day 7/AUC0‐tau day 1), mean (SD) ([1]; imarikiren 160 mg, nonelderly): 123.0 (32.6) %
- Accumulation index (AUC) percentage (100 × AUC0‐tau day 7/AUC0‐inf day 1), mean (SD) [1, 12]: 114.2%
- R(AUC), AUC accumulation factor percentage (100 × AUC0‐tau day 7/AUC0‐tau day 1), mean (SD) [1, 12]: 123.0%
- Plasma concentration reached steady state (based on trough concentration) ([1]; multiple oral administration of 80 mg and 160 mg, nonelderly): ≤ 7 days
- Time after the last administration for which inhibition of PRA was maintained ([2]; 80 mg (nonelderly and elderly) and 160 mg (nonelderly), once daily for 7 days): at least 71 hours
- PRA inhibition with multiple dosing ([2]; for 7 days, sustained for nearly 3 days after the last administration): complete inhibition
- Change from baseline in PRC, mean (SD) ([3]; imarikiren 80 mg oral once daily, elderly, Day 2 (–1 hr)): 78.3 (72.3) pg/mL
- Change from baseline in PRC, mean (SD) ([3]; imarikiren 80 mg oral once daily, elderly, Day 7 (23 hrs)): 154.4 (168.0) pg/mL
- Change from baseline in PRC, mean (SD) ([3]; imarikiren 80 mg oral once daily, nonelderly, Day 2 (–1 hr)): 169.3 (140.9) pg/mL
- Change from baseline in PRC, mean (SD) ([3]; imarikiren 80 mg oral once daily, nonelderly, Day 7 (23 hrs)): 247.1 (130.1) pg/mL
- Change from baseline in PRC, mean (SD) ([3]; imarikiren 160 mg oral once daily, nonelderly, Day 2 (–1 hr)): 129.5 (106.8) pg/mL
- Change from baseline in PRC, mean (SD) ([3]; imarikiren 160 mg oral once daily, nonelderly, Day 7 (23 hrs)): 487.3 (264.9) pg/mL
- Change from baseline in AII ([4]; 80 mg, elderly, any time): no changes from baseline
- Change from baseline in AII ([4]; 160 mg, nonelderly, days 1 through 7): decreased from baseline
- Overall safety and tolerability ([5]; 80 or 160 mg for 7 days nonelderly, 80 mg elderly): safe and well tolerated
- Intensity of TEAEs ([5]; all TEAEs, with the exception of moderate urticaria in 1 nonelderly subject (80 mg)): mild in intensity
- Changes in ECG parameters ([5]; all cohorts): No obvious changes
- Serious TEAEs and deaths ([5]; all cohorts, during the study): no serious TEAEs and no deaths
- TEAEs reported, subjects ([5]; all nonelderly subjects who received imarikiren): 22.2%
- TEAEs related to the study drug, subjects ([5]; all nonelderly subjects who received imarikiren (3 of 18 subjects)): 16.7%
- Subjects with any TEAEs [5, 13]: 3 (33.3) n (%)
- TEAE: Alanine aminotransferase increased [5, 13]: 1 (11.1) n (%)
- TEAE: Aspartate aminotransferase increased [5, 13]: 1 (11.1) n (%)
- TEAE: Blood creatinine phosphokinase increased [5, 13]: 0 n (%)
- TEAE: Blood triglycerides increased [5, 13]: 0 n (%)
- TEAE: Diarrhea [5, 13]: 1 (11.1) n (%)
- TEAE: Eye disorders [5, 13]: 0 n (%)
- TEAE: Feeling hot [5, 13]: 0 n (%)
- TEAE: Gastrointestinal disorders [5, 13]: 1 (11.1) n (%)
- TEAE: General disorders and administration site conditions [5, 13]: 0 n (%)
- TEAE: Headache [5, 13]: 1 (11.1) n (%)
- TEAE: Investigations [5, 13]: 2 (22.2) n (%)
- TEAE: Nervous system disorders [5, 13]: 1 (11.1) n (%)
- TEAE: Pruritus [5, 13]: 0 n (%)
- TEAE: Skin and subcutaneous tissue disorders [5, 13]: 0 n (%)
- TEAE: Urticaria [5, 13]: 0 n (%)
- TEAE: Vision blurred [5, 13]: 0 n (%)
- TEAE: White blood cell count decreased [5, 13]: 1 (11.1) n (%)
- TEAE: White blood cell count increased [5, 13]: 0 n (%)
- Subjects with any TEAEs [5, 14]: 2 (22.2) n (%)
- TEAE: Alanine aminotransferase increased [5, 14]: 0 n (%)
- TEAE: Aspartate aminotransferase increased [5, 14]: 0 n (%)
- TEAE: Blood creatinine phosphokinase increased [5, 14]: 0 n (%)
- TEAE: Blood triglycerides increased [5, 14]: 0 n (%)
- TEAE: Diarrhea [5, 14]: 0 n (%)
- TEAE: Eye disorders [5, 14]: 0 n (%)
- TEAE: Feeling hot [5, 14]: 1 (11.1) n (%)
- TEAE: Gastrointestinal disorders [5, 14]: 0 n (%)
- TEAE: General disorders and administration site conditions [5, 14]: 1 (11.1) n (%)
- TEAE: Headache [5, 14]: 0 n (%)
- TEAE: Investigations [5, 14]: 1 (11.1) n (%)
- TEAE: Nervous system disorders [5, 14]: 0 n (%)
- TEAE: Pruritus [5, 14]: 1 (11.1) n (%)
- TEAE: Skin and subcutaneous tissue disorders [5, 14]: 2 (22.2) n (%)
- TEAE: Urticaria [5, 14]: 1 (11.1) n (%)
- TEAE: Vision blurred [5, 14]: 0 n (%)
- TEAE: White blood cell count decreased [5, 14]: 0 n (%)
- TEAE: White blood cell count increased [5, 14]: 1 (11.1) n (%)
- TEAEs related to the study drug, subjects ([5]; imarikiren 80 mg, elderly (2 of 9 subjects)): 22.2%
- TEAEs reported, subjects ([5]; imarikiren 80 mg, elderly (3 of 9 subjects)): 33.3%
- TEAEs related to the study drug, subjects [5, 15]: 22.2%
- TEAEs reported, subjects [5, 15]: 22.2%
- Subjects with any TEAEs [5, 16]: 2 (22.2) n (%)
- TEAE: Alanine aminotransferase increased [5, 16]: 2 (22.2) n (%)
- TEAE: Aspartate aminotransferase increased [5, 16]: 0 n (%)
- TEAE: Blood creatinine phosphokinase increased [5, 16]: 0 n (%)
- TEAE: Blood triglycerides increased [5, 16]: 0 n (%)
- TEAE: Diarrhea [5, 16]: 0 n (%)
- TEAE: Eye disorders [5, 16]: 0 n (%)
- TEAE: Feeling hot [5, 16]: 0 n (%)
- TEAE: Gastrointestinal disorders [5, 16]: 0 n (%)
- TEAE: General disorders and administration site conditions [5, 16]: 0 n (%)
- TEAE: Headache [5, 16]: 0 n (%)
- TEAE: Investigations [5, 16]: 2 (22.2) n (%)
- TEAE: Nervous system disorders [5, 16]: 0 n (%)
- TEAE: Pruritus [5, 16]: 0 n (%)
- TEAE: Skin and subcutaneous tissue disorders [5, 16]: 0 n (%)
- TEAE: Urticaria [5, 16]: 0 n (%)
- TEAE: Vision blurred [5, 16]: 0 n (%)
- TEAE: White blood cell count decreased [5, 16]: 0 n (%)
- TEAE: White blood cell count increased [5, 16]: 0 n (%)
- TEAEs related to the study drug, subjects ([5]; imarikiren 160 mg, nonelderly (1 of 9 subjects)): 11.1%
- TEAEs reported, subjects ([5]; imarikiren 160 mg, nonelderly (2 of 9 subjects)): 22.2%
- Change in mean blood pressure ([5]; imarikiren groups, day 7 compared with baseline): decrease in mean blood pressure
- Inhibition of PRA after single oral administration (PRA [6]): completely inhibited PRA
- Tolerability of single dose [7]: good tolerability
- Food effect on the PK [8]: minimal effect

Compound: COCCCOc1cc(C[C@@H](C[C@H](N)[C@@H](O)C[C@H](C(=O)NCC(C)(C)C(N)=O)C(C)C)C(C)C)ccc1OC [aliskiren]
- PRA inhibition at steady state (PRA [9]): incomplete PRA inhibition
